# Compound activity: PubChem BioAssay, Broad Institute
# PGC1a acetyl up: raises PGC1a acetylation signal in U2OS cells. U2OS PGC1a acetylation AlphaScreen, overnight. activation, % at 15.6 µM. actives 0.21% (n = 350,000);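 active means every replicate reaching activation of at least 50%, whatever the mean replicate activation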;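 further: hits raise the AlphaScreen acetylation signal above neutral controls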
#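 Incubation: overnight compound treatment, 37 °C. System: U2OS cells transduced with flag-tagged PGC1a and GCN5 acetyltransferase. Detection: AlphaScreen lysate read. Compound: single-point compound dosing.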
# An asterisk follows results filed as active. Not all results are given here.
SMILES,PGC1a acetyl up
COc1cccc(OC)c1NC(=O)C1CCCN1C(=O)NCc1ccccc1 (configuration not stated),-97
O=C(Cc1ccccn1)NCC[C@H]1CC[C@H](NC(=O)Nc2ccc(C(F)(F)F)cc2)[C@H](CO)O1,-48
O=C(Nc1ccccc1)c1nnsc1S(=O)c1ccc(Cl)cc1 (configuration not stated),125*
O=C(O)c1ccc(N/N=C/C(Br)=C/c2ccccc2)cc1,54*
O=C(CC(CC(=O)c1ccc(Br)cc1)c1cccnc1)c1ccc(Br)cc1,-50
C[C@@H]1CN([C@H](C)CO)C(=O)CCCn2nncc2CO[C@H]1CN(C)C(=O)Nc1cccc(F)c1,-57
Cc1ccc(NCC(=O)N/N=C\C(Br)=C\c2ccccc2)cc1,145*
Cc1ccc(-c2cnc3c(c2)C(=O)N([C@@H](C)CO)C[C@@H](C)[C@H](CN(C)C)O3)cc1,-109
O=C(COC(=O)c1ccc([N+](=O)[O-])s1)Nc1ccc(F)cc1,106*
O=C(N/N=C/c1ccccc1C(=O)O)c1cccc(S(=O)(=O)Nc2cc(Cl)ccc2Cl)c1,-47
O=C(Nc1cccc(Cl)c1)Nc1ccc2c(c1)OCO2,-59
O=S(=O)(Nc1cc(Sc2ncn[nH]2)c(O)c2ccccc12)c1ccccc1,-72
CCc1ccc(Nc2nnc(SCC(=O)Nc3ccc(C(=O)O)cc3)s2)cc1,-46
COc1ccc(-c2ccc(/C=N/NC(=O)Cc3nnc(N)s3)o2)cc1Cl,-57
Cn1nc(C(C)(C)C)cc1NC(=O)C1(C)CCN1C(=O)C1(c2ccccc2)CCCC1 (configuration not stated),-55
CC(C)(C)OC(=O)N1CCCC(C(=O)Nc2cccc(C(=O)NCc3ccccc3)c2)C1 (configuration not stated),64*
Cc1ccc(NC(=S)NNC(=O)c2nn(C)c(C)c2Cl)cc1,-42
CCn1c(CNc2ccc(C)cc2)nnc1SCC(N)=O,76*
COC(=O)c1ccc(CSc2nc3c(cnn3-c3ccc(Cl)cc3)c(=O)[nH]2)o1,-53
COc1ccc(-c2[nH]ncc2-c2ccc3c(c2)OCCO3)c(O)c1,-53
CC(C)NC(=O)Nc1ccc2c(c1)C(=O)N([C@H](C)CO)C[C@@H](C)[C@H](CN(C)S(=O)(=O)c1ccccc1)OCCCC[C@@H](C)O2,-44
O=C1C=CCCN1S(=O)(=O)/C=C/c1ccccc1,-59
CCOC(=O)c1nc(S(C)(=O)=O)ncc1Cl,132*
CCCNC(=O)c1nnsc1S(=O)c1ccc(Cl)cc1 (configuration not stated),148*
O=C(Nc1cc(C(F)(F)F)ccc1N1CCOCC1)c1ccccc1,63*
SMILES,PGC1a acetyl up
COc1ccc(NC(=O)N(C)C[C@@H]2OCCCC[C@@H](C)Oc3ccc(NC(=O)Cc4ccccc4)cc3C(=O)N([C@H](C)CO)C[C@@H]2C)cc1,-51
CC(C)(O)C#Cc1ccc(C(=O)NC(CCCNC(N)=O)C(=O)O)s1 (configuration not stated),-82
O=C(Cn1cnc2c(nnn2Cc2ccc(Cl)cc2)c1=O)c1ccccc1,-50
Cc1noc(C)c1NC(=O)N(C)C[C@@H]1Oc2ccc(NS(=O)(=O)c3cn(C)cn3)cc2C(=O)N([C@@H](C)CO)C[C@@H]1C,-46
Cc1ccc(-c2nc(NC(=O)c3nn(C)cc3[N+](=O)[O-])sc2C)cc1C,-91
O=C(OCc1ccccc1)N1CCC2CC1c1cc(-c3ccc(F)cc3)ccc12 (configuration not stated),-63
O=C(COc1ccc([N+](=O)[O-])cc1)Nc1ccc(C(=O)NCc2cccnc2)cc1,192*
Oc1ccc2ccccc2c1CN1CCCCC1,104*
O=C(CN1CCC(n2nnc3cc(F)ccc32)CC1)Nc1ccc2c(c1)CCC2,103*
O=c1[nH]cnc2c1ccn2C1OC(CO)C(O)C1O (configuration not stated),138*
O=C(Nc1cccc2[nH]ncc12)c1ccc(F)cc1,-42
Fc1cccc(CN2C[C@@H]3N[C@H](C2)[C@@H]3c2ccc(-c3cccc(F)c3)cc2)c1,-99
Cn1c(SC2=CS(=O)(=O)c3ccccc32)nc2ccccc21,260*
c1cc2c3c(cccc3c1)C(N1CCCCCC1)=N2,86*
O=C(Cn1ncc(Cl)c(Cl)c1=O)NC(=O)NC1CCCCC1,-58
Cc1c(Cl)cccc1Nc1ncccc1C(=O)O,-56
CCc1nc2c(OCc3ccc(S(C)(=O)=O)cc3)cccn2c1N(C)C(=O)c1ccccc1F,-45
Cc1ccc(C2CC2c2n[nH]c(=S)n2-c2ccc(Cl)cc2)cc1 (configuration not stated),-45
C=CCn1cccc(/C=C/C(=O)c2ccc(C(C)(C)C)cc2)c1=S,-53
C[C@@H]1CN([C@H](C)CO)C(=O)CCCn2cc(nn2)CO[C@@H]1CN(C)C(=O)OCc1ccccc1,-46
Cc1ccc(NC(=S)/N=C(\N)Nc2nc(C)c3cc(C)c(C)cc3n2)cc1C,66*
Cc1ccccc1Cn1cnc2c(nnn2Cc2ccc(F)cc2)c1=O,-48
Cc1coc2cc3oc(=O)c(CCC(=O)NC4CC4)c(C)c3cc12,57*
N#C[C@@H]1[C@@H](c2ccc(-c3ccccc3)cc2)[C@@H](CO)N1C(=O)Cc1ccncc1,-63
CCc1nc(N)nc(N)c1-c1ccc(Cl)cc1,-48
SMILES,PGC1a acetyl up
CCN1/C(=C/C(C)=C/c2sc3ccccc3[n+]2CC)Sc2ccccc21,98*
O=C(/C(=C/O)N=Nc1ccccc1)c1ccco1,-42
O=c1c(Cl)c(Cl)cnn1Cc1nnc(-c2ccc(Cl)cc2)o1,73*
COc1ccccc1C(=O)Nc1ccc2c(c1)C(=O)N(C)C[C@H](OC)[C@H](C)CN(CC1CC1)[C@@H](C)CO2,-52
CC(C)NC(=O)N(C)C[C@H]1OCCCC[C@@H](C)Oc2ccc(NC(=O)Cc3ccccc3)cc2C(=O)N([C@@H](C)CO)C[C@H]1C,-55
C[C@H](CO)N1C[C@H](C)[C@@H](CN(C)C(=O)Nc2ccc(F)cc2)Oc2ncc(C#CC3CC3)cc2C1=O,-47
O=C(CCCc1cccs1)NCCc1c[nH]c2ccccc12,-42
CCN(CC)c1ccc(NC(=O)c2cc(OC)cc(OC)c2)c(C)c1,99*
O=C(OCc1cnc(Cl)s1)c1cccs1,-94
O=C(CCC1CCN(Cc2ccccc2Cl)CC1)NC1CC1,-95
CCOC(=O)CSc1nc2cc3c(cc2cc1C#N)OCCO3,-40
CCOC(=O)c1[nH]c(C)c(C(=O)Nc2cc(Cl)ccc2C)c1C,78*
